Measurements: paper PMC10694493 (Cell Reports Methods, 2023)

Assay: B2LiVe 1D-1H amide-selective NMR, solution-to-membrane partitioning
Assay type: binding
Details: POPC:POPG 9:1 LUV; 3 μM protein; pH 4.2
How it was run: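 Test protein held constant while POPC:POPG 9:1 LUV (reverse-phase evaporation, 40 mM stock, extruded through 1.2 μm filters) are titrated from 0 to 2 mM. Buffer: 20 mM HEPES-Na, 20 mM NaCl, 5% D2O, 25°C. 1D amide-selective HET-SOFAST 1H spectra at 800 MHz, PC9 120° pulse centred at 9.5 ppm. Fraction in solution is taken from the amide integral after subtracting the highest-lipid vesicle spectrum.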

B1: apo-Mb: apo-myoglobin, 16.9 kDa amphitropic protein, Sigma-Aldrich (protein, UniProt P68082 2-154, looked up)
Myoglobin: GLSDGEWQQVLNVWGKVEADIAGHGQEVLIRLFTGHPETLEKFDKFKHLKTEAEMKASEDLKKHGTVVLTALGGILKKKGHHEAELKPLAQSHATKHKIPIKYLEFISDAIIHVLHSKHPGDFGADAQGAMTKALELFRNDIAAKYKELGFQG
modifications: heme-free
With B1 the “NMR signal remaining at the highest lipid concentration” value was “completely disappears”.
